# In ChEMBL document CHEMBL1126297, “Synthesis and evaluation of analogues of (Z)-1-(4-methoxyphenyl)-2-(3,4,5-trimethoxyphenyl)ethene as potential cytotoxic and antimitotic agents” (J Med Chem, 1992):
# What was measured:
# Assay type in all cases: functional
# MLM = assay: Cytotoxicity against human MLM melanoma cell line.; settings: read-out: ED50 (the source's name)
# Method in brief: (§1)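 MTT colorimetric assay run in the Purdue Cell Culture Laboratory. Poorly water-soluble compounds were serially diluted in DMSO and added as 0.5 μL aliquots per well. Cells were incubated with compound for 6 days before MTT was added. […] The reported ED50 is the mean of two determinations.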
# SK-MEL-5 = assay: Compound was evaluated for cytotoxicity against human SKMEL-5 melanoma cell line.; settings: read-out: ED50 (the source's name); method in brief: as §1
# A549 = assay: Compound was evaluated for cytotoxicity against human A-549 non-small cell lung cancer cell line.; settings: read-out: ED50 (the source's name); method in brief: as §1
# Bos taurus = organism: Bos taurus; assay: Inhibition of tubulin polymerization
# Method in brief: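 Bovine brain tubulin, purified to electrophoretic homogeneity, was preincubated at 37 °C with a range of compound concentrations and then chilled on ice. GTP was added and polymerization followed at 37 °C by turbidity at 350 nm. Extent was read at 20 min against two controls per experiment, and IC50 was determined graphically. Actives were run in ≥3 independent assays, inactives (IC50 > 40 μM) in ≥2.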
# MCF7 = assay: Cytotoxicity against human MCF-7 breast cancer cell line.; settings: read-out: ED50 (the source's name); method in brief: as §1
# HT-29 = assay: Cytotoxicity against human HT-29 colon cell line.; settings: read-out: ED50 (the source's name); method in brief: as §1
Compound,EC50 (MLM),EC50 (SK-MEL-5),EC50 (A549),IC50 (Bos taurus),EC50 (MCF7),EC50 (HT-29)
COc1ccc(Cc2cc(OC)c(OC)c(OC)c2)cc1,1.3 µM,1200 nM,1.5 µM,15 µM,1900 nM,1.3 µM
COc1ccc(C(C#N)Cc2cc(OC)c(OC)c(OC)c2)cc1 (configuration not stated),21.1 µM,6400 nM,11.5 µM,> 40 µM,14300 nM,9.4 µM
COc1ccc(CC2c3cc(OC)c(OC)c(OC)c3CCN2C)cc1 (configuration not stated),> 25 µM,8800 nM,11.4 µM,> 40 µM,22700 nM,9.7 µM
COc1ccc(/C=C\c2cc(OC)c(O[Si](C)(C)C(C)(C)C)c(OC)c2)cc1,> 25 µM,> 25000 nM,> 25 µM,> 40 µM,> 25000 nM,9 µM
CCN(CC)CCOC(=O)/C(=C/c1ccc(OC)cc1)c1cc(OC)c(OC)c(OC)c1,> 25 µM,2700 nM,1.8 µM,> 40 µM,2100 nM,2.8 µM
COc1ccc(/C(=C\c2cc(OC)c(OC)c(OC)c2)C(=O)O)cc1,> 25 µM,2300 nM,5.2 µM,> 40 µM,1900 nM,5.9 µM
COc1cc(/C=C\c2ccc(C)cc2)cc(OC)c1OC,0.0066 µM,0.83 nM,0.00094 µM,2 µM,24 nM,0.0023 µM
CCc1ccc(CCc2cc(OC)c(OC)c(OC)c2)cc1,0.27 µM,47 nM,0.088 µM,18 µM,160 nM,0.016 µM
COc1cc(CCc2ccc(SC)cc2)cc(OC)c1OC,1.3 µM,240 nM,0.15 µM,> 40 µM,200 nM,0.4 µM
COc1ccc(CC(C#N)c2cc(OC)c(OC)c(OC)c2)cc1 (configuration not stated),1.6 µM,4100 nM,9.6 µM,11 µM,1400 nM,7.5 µM
COc1ccc(/C=C/c2ccc(OC)c(OC)c2)cc1,> 25 µM,> 25000 nM,11.7 µM,> 40 µM,> 25000 nM,> 25 µM
COc1ccc(C(=O)c2c3cc(OC)c(OC)c(OC)c3cc[n+]2C)cc1,> 25 µM,> 25000 nM,> 25 µM,> 40 µM,> 25000 nM,> 25 µM
COc1cc(/C=C/c2ccc(C(C)(C)C)cc2)cc(OC)c1OC,> 25 µM,> 25000 nM,> 25 µM,> 40 µM,> 25000 nM,> 25 µM
COc1ccc(C(=O)c2cc(OC)c(OC)c(OC)c2)cc1,1.3 µM,1200 nM,1.1 µM,7.4 µM,1500 nM,1.3 µM
COc1cc2ccc3c(OC)cccc3c2c(OC)c1OC,> 25 µM,12000 nM,> 25 µM,> 40 µM,14600 nM,9.3 µM
COc1cccc(/C=C(/C(=O)O)c2cc(OC)c(OC)c(OC)c2)c1,> 25 µM,50 nM,0.025 µM,> 40 µM,> 25000 nM,0.12 µM
COc1ccc2c(c1)CN1CCc3c(cc(OC)c(OC)c3OC)C1C2 (configuration not stated),> 25 µM,> 25000 nM,> 25 µM,> 40 µM,> 25000 nM,> 25 µM
